Measured values from different studies.
Compare with care: the assays were run in different laboratories.
Target: Receptor tyrosine-protein kinase erbB-4 (ERBB4, Homo sapiens, UniProt Q15303)

Compound	test	setting	quantity	value
Cn1cc(-c2cccc(N3CCc4c(sc5c4CC(C)(C)C5)C3=O)c2CO)cc(Nc2ccncn2)c1=O	enzyme activity, inhibitor	1 µM	inhibition	0%
Cn1cncc1[C@@](O)(COc1ccc(C#N)cc1-c1ccc(OC(F)(F)F)cc1)c1ccc(C#N)cc1	cell-free assay, competition with immobilised ligand	1 µM	remaining binding	100%
Nc1ncc(-c2nc(N3CCOCC3)nc(N3CCOCC3)n2)c(C(F)F)n1	binding, competition with immobilised ligand	10 µM	remaining binding	60%
COc1cc(Nc2ncc(F)c(Nc3ccc4c(n3)NC(=O)C(C)(C)O4)n2)cc(OC)c1OC	binding, competition with immobilised ligand	10 µM	inhibition	89%
Cc1nn(C)cc1-c1nc2c(N3CCN(Cc4ccc(Cl)cc4)CC3)c(Cl)cnc2[nH]1	binding, competition with immobilised ligand	1 µM	remaining binding	100%
O=c1[nH]c2ccccc2n1C1CCN(Cc2ccc(-c3[nH]c4cc5ncnc5cc4nc3-c3ccccc3)cc2)CC1	cell-free assay	0.5 µM	remaining signal	105%
COc1ncccc1-c1cnn2ccc(N3CCN(C(=O)OC(C)C)CC3)nc12	binding, competition with immobilised ligand	1 µM	remaining binding	100%
C#Cc1n[nH]c2c(-c3cn([C@@H](C)c4ccccc4)c(=O)[nH]c3=O)cc(F)cc12	enzyme activity, inhibitor	0.1 µM	inhibition	-16.5%
Cn1cc(-c2cc(F)cc(N3CCn4c(cc5c4CCCC5)C3=O)c2CO)cc(Nc2ccc(N3CCN(C4COC4)CC3)cn2)c1=O	enzyme activity, inhibitor	0.1 µM	inhibition	8%
N#CC1(c2ccccn2)CCN(Cc2cc(C(=O)O)c(=O)n3ccccc23)CC1	cell-free assay, competition with immobilised ligand	1 µM	remaining binding	72%
CC(C)(C)c1cc(C=C(C#N)C#N)cc(Br)c1O	enzyme activity, inhibitor	0.5 µM	remaining activity	94%
C#Cc1n[nH]c2c(-c3cn([C@@H](C)c4ccccn4)c(=O)[nH]c3=O)cc(F)cc12	enzyme activity, inhibitor	0.1 µM	inhibition	-15.6%
